Data set [1] has as its target T1, Polyunsaturated fatty acid 5-lipoxygenase (Homo sapiens, UniProt P09917).
T1 sequence (P09917 whole entry): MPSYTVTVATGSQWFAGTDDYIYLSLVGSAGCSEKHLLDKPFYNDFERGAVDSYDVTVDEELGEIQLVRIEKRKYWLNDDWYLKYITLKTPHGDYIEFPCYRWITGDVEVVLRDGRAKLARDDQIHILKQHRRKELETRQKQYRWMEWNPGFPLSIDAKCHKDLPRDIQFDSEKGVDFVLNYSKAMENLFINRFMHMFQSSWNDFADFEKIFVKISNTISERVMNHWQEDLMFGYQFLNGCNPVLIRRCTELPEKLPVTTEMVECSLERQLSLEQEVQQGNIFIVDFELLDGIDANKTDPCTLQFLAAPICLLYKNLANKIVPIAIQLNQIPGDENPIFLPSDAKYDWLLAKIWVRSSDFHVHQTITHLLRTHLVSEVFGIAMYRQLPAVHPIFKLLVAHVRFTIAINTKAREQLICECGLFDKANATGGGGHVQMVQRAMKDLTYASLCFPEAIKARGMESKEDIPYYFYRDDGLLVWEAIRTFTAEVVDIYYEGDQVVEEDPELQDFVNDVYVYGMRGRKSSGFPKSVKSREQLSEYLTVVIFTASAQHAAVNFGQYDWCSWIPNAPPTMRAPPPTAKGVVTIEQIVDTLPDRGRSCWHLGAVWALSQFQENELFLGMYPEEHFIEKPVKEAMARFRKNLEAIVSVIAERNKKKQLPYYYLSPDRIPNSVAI
As to the kind of experiment: In vitro inhibitory activity against 5-lipoxygenase in a human whole blood assay. Format: tissue-based.

For data set [2], the target named is Histamine H1 receptor (Homo sapiens, UniProt P35367). The data set can be described thus: In vitro binding affinity towards histamine H1 receptor expressed in CHO-K1 cells. The class given is cell-based.
The target in data set [3] is T2, Polyunsaturated fatty acid 5-lipoxygenase (Rattus norvegicus, UniProt P12527).
T2 sequence (P12527 whole entry): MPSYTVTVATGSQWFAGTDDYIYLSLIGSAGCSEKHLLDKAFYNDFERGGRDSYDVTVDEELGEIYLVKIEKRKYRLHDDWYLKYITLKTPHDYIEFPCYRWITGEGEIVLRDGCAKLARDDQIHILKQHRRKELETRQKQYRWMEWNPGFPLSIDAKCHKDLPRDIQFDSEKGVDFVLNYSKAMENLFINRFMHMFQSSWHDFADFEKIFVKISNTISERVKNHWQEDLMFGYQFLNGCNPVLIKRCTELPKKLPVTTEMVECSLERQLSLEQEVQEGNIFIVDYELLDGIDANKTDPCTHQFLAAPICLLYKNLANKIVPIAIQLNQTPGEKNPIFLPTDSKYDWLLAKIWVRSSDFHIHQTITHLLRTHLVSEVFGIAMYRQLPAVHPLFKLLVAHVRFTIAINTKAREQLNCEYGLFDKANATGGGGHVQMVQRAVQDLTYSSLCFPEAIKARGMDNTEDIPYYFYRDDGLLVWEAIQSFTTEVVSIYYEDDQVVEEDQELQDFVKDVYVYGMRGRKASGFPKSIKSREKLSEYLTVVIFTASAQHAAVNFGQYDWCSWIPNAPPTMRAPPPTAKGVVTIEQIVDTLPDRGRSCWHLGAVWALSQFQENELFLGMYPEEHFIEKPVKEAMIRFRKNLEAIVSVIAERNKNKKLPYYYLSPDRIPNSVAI
As to the kind of experiment: In vitro inhibitory activity against 5-lipoxygenase in an RBL-2H3 cell lysate. Format: cell-based.

Data set [4] is described as follows: Permeability in Caco-2 cells of compound. The following applies: human. Format: ADME, cell-based. An outline of the steps: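 Permeability measured across Caco-2 cells and reported as apparent permeability (Papp) in cm/sec.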
(Caco-2 cells form a polarised layer with tight junctions and transporters.)

For data set [5], the species on record is Rattus norvegicus. As to the kind of experiment: Intrinsic clearance of compound against NADPH-fortified rat liver microsomes. The class given is ADME, Microsome. An outline of the steps: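 Compound incubated with NADPH-fortified rat liver microsomes to measure metabolic stability. Intrinsic clearance is reported as µL/min/mg protein.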

A value given as a limit tells only on which side of the number the result lay.

Chain of Histamine H1 receptor (P35367 whole entry): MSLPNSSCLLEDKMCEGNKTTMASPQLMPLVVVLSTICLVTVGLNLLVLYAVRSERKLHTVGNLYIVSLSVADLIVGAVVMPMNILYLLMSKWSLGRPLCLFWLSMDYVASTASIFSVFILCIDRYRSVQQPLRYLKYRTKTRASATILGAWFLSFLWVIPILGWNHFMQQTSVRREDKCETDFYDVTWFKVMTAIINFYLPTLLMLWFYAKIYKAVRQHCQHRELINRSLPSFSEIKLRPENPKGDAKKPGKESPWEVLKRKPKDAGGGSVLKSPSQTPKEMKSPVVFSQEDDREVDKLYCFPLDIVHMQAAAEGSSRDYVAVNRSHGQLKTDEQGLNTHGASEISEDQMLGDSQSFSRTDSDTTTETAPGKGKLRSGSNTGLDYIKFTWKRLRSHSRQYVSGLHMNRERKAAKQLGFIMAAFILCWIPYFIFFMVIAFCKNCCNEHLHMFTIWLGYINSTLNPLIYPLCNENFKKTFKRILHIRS

On to `NC(=O)N(O)CCC#C[C@@H]1CC[C@@H](CN2CCN(C(c3ccc(F)cc3)c3ccc(F)cc3)CC2)O1`, for which 140 nM corresponded to half-maximal inhibition in data set [1] (IC50). The compound further had a Ki in data set [2] of 660 nM.
`NC(=O)N(O)CCC#C[C@H]1CC[C@H](CN2CCN([C@H](c3ccccc3)c3ccc(Cl)cc3)CC2)O1` returned an IC50 in data set [1] of 510 nM. For the same compound, the Ki in data set [2] stood at 180 nM.
Consider `NC(=O)N(O)CCC#Cc1ccc(CN2CCN(C(c3ccc(F)cc3)c3ccc(F)cc3)CC2)o1`, for which the IC50 in data set [3] is under 200 nM; in data set [1], 170 nM.
For the compound `NC(=O)N(O)CCC#C[C@@H]1CC[C@@H](CN2CCN([C@H](c3ccccc3)c3ccc(Cl)cc3)CC2)O1`, the Ki in data set [2] worked out at 50 nM.
`CC(C#Cc1ccc(CN2CCN([C@H](c3ccccc3)c3ccc(Cl)cc3)CC2)o1)N(O)C(N)=O` (some centres undefined) gave an IC50 in data set [1] of 3500 nM. Also, affinity in data set [2] was put at a Ki of 190 nM.
As to `NC(=O)N(O)CCC#C[C@@H]1CC[C@@H](COc2ccc(F)cc2)O1`, 117 nM corresponded to half-maximal inhibition in data set [1] (IC50).
As for `NC(=O)N(O)CCC#Cc1ccc(CN2CCN([C@H](c3ccccc3)c3ccc(Cl)cc3)CC2)o1`, the IC50 is under 200 nM in data set [3] and 420 nM in data set [1]. Further, in data set [4], the Permeability stood at 6 ×10⁻⁶ cm/s. The Clint in data set [5] is 33 ul min-1 (mg of protein)-1.

In general, IC50 refers to the concentration that gives 50% inhibition. As usually defined, the Ki is a dissociation constant, usually derived from enzyme kinetics or from competition with a known ligand. A lower Ki goes with a stronger hold on the target.

These data come from ChEMBL document CHEMBL1147568, “5-lipoxygenase inhibitors with histamine H(1) receptor antagonist activity” (Bioorg Med Chem Lett, 2004).
